Test results reported in the array DNA melting data of Ke et al. (doi:10.1101/2024.01.08.574731).

Experiments:
[1] = folding enthalpy; higher = less favourable; fluorescence melt of hairpins on a sequencing array, two-state fit; conditions: sodium 0.088 M
In short: (§1)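 Two-state fits, bootstrapped, provided melting temperature and folding enthalpy from Cy3 fluorescence normalised to pre-quench Cy3 and to control constructs. Library hairpins with annealed Cy3 and quencher oligos were imaged on a sequenced MiSeq flow cell in 50 mM Na-HEPES pH 8.0, 25 mM NaCl, at 2.5 °C intervals up to 60 °C. Four replicates were combined with inverse-variance weighting. A 9.35 °C upward shift was applied to fitted temperatures to match UV melts.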

[2] = melting temperature; fluorescence melt of hairpins on a sequencing array, two-state fit, raised by 9.35 °C to match UV melts; conditions: sodium 0.088 M
In short: as §1

Row | Sequence | folding enthalpy [1] | Tm [2]
1 | GATCATTCATATGATC ((((((....)))))) | -38.8 kcal/mol | 48 °C
2 | GCCAACTCGAAAGAGGGC (((..(((....)))))) | -20.2 kcal/mol | 47.3 °C
3 | GCACGGCGAAAGCTTTGC (((..((....))..))) | -22.6 kcal/mol | 38.3 °C
4 | TAGCAGAAATGCTA (((((....))))) | -14 kcal/mol | 38.1 °C
5 | GCTGTGCGAAAGCCCAGC ((((.((....)).)))) | -28.1 kcal/mol | 61.8 °C
6 | GTACACGGAAACACGTAC ((((..(....)..)))) | -15.4 kcal/mol | 29.1 °C
7 | GCCGCCGAAAGGCCGGGC ((((((....)))..))) | -16.9 kcal/mol | 60.4 °C
8 | GGGGAGGGAAACCTTCCC (((.(((....))).))) | -33 kcal/mol | 53.4 °C
9 | GACTAACGAAAGTTGTC (((.(((....)))))) | -24.1 kcal/mol | 42.4 °C
10 | CGCGGACCGCTCCGCG ((((((....)))))) | -34.1 kcal/mol | 63.1 °C
11 | GTCAATGCGAAAGCAGAC (((..(((....)))))) | -16.3 kcal/mol | 39.1 °C
12 | GCATGCCGAAAGGCCTGC (((.(((....))).))) | -31.6 kcal/mol | 55.9 °C
13 | GCGAAGCGAAAGCTGCGC (((.(((....))).))) | -23.6 kcal/mol | 67.7 °C
14 | GATATTGGAAACAGTATC ((((.((....)).)))) | -12.2 kcal/mol | 34.3 °C
15 | GCTCACGAAAGTGAAAGC ((((((....)))..))) | -21 kcal/mol | 48.9 °C
16 | GATCCATCACTGGATC ((((((....)))))) | -35.6 kcal/mol | 50.2 °C
17 | ACACGGAAACGTGT (((((....))))) | -24 kcal/mol | 55.1 °C
18 | GCCAACGAAAGTTGGGC ((((((....))).))) | -14.2 kcal/mol | 65.7 °C
19 | CGAGCGGAAACGCTTCG ((((((....))).))) | -15 kcal/mol | 50.6 °C
20 | GTTCACCCGAAAGGGAAC (((..(((....)))))) | -14.3 kcal/mol | 37.2 °C
21 | GCTCTAGGAAACTAGGGC ((.((((....)))).)) | -32.7 kcal/mol | 47.1 °C
22 | GACATTCCGAAAGGAGTC (((..(((....)))))) | -12.3 kcal/mol | 28.6 °C
23 | GCGTACGAAAGTACCGC ((((((....))).))) | -22.2 kcal/mol | 56.8 °C
24 | GCATTGGGAAACCGATGC ((((.((....)).)))) | -50.4 kcal/mol | 53.3 °C

Row | Sequence | folding enthalpy [1] | Tm [2]
25 | GCGAGTATCGC ((((...)))) | -18.7 kcal/mol | 58.4 °C
26 | GATCGGTTCCCGATC ((((((...)))))) | -39.3 kcal/mol | 59.3 °C
27 | GATCTTTTTAAAGATC ((((((....)))))) | -41.4 kcal/mol | 49.6 °C
28 | GCCCAGCGAAAGCCGCGC ((.(.((....)).).)) | -10.1 kcal/mol | 45.7 °C
29 | GATCGTGACACGATC ((((((...)))))) | -40.4 kcal/mol | 59.9 °C
30 | GAGCTAGCGAAAGCTCTC (((..(((....)))))) | -17 kcal/mol | 45.3 °C
31 | GATCGTAACCACGATC ((((((....)))))) | -35.8 kcal/mol | 54.8 °C
32 | GGAGAATCGAAAGATTCC (((..(((....)))))) | -15.8 kcal/mol | 38.1 °C
33 | GCATTGGGAAACCAATAC (.(((((....))))).) | -18.4 kcal/mol | 32.9 °C
34 | GTCGTTGGAAACAATGAC (((.(((....))).))) | -32.5 kcal/mol | 48.3 °C
35 | CGGACGGAAACGTGCCCG ((((((....)))..))) | -14.8 kcal/mol | 35.9 °C
36 | GAATGCGAAAGCAGCTTC ((((((....)))..))) | -23 kcal/mol | 39.7 °C
37 | GTGTAACGAAAGTTGCAC (((.(((....))).))) | -33 kcal/mol | 53.6 °C
38 | GCCTAGCGAAAGCATGGC (((..((....))..))) | -30.7 kcal/mol | 61.2 °C
39 | GATCTGTCTACAGATC ((((((....)))))) | -47.5 kcal/mol | 54.9 °C
40 | GATCTGCACACAGATC ((((((....)))))) | -43.9 kcal/mol | 51.6 °C
41 | GGCAGCGAAAGCTCGGCC ((((((....)))..))) | -17.7 kcal/mol | 53.5 °C
42 | GATCAGTTTTCTGATC ((((((....)))))) | -30.5 kcal/mol | 52.3 °C
43 | GATCTCATTCGAGATC ((((((....)))))) | -39.4 kcal/mol | 53.5 °C
44 | GCGAGCGAAAGCTTTCGC ((((((....)))..))) | -13.2 kcal/mol | 50.3 °C
45 | GAGTTGGGAAACTAACTC (((((.(....).))))) | -31 kcal/mol | 43.6 °C
46 | GATCAGACTTCTGATC ((((((....)))))) | -36.3 kcal/mol | 50.3 °C
47 | GTGTACGAAAGTAGACAC ((((((....)))..))) | -22.7 kcal/mol | 40.8 °C
48 | GATCGCGAAAGCGAATC ((((((....))).))) | -14 kcal/mol | 52.5 °C

Row | Sequence | folding enthalpy [1] | Tm [2]
49 | GATCCTCACTAGGATC ((((((....)))))) | -35.1 kcal/mol | 51.7 °C
50 | GTCCGCGGAAACACGGAC (((((.(....).))))) | -42 kcal/mol | 54.2 °C
51 | GAGGTTGGAAACGACCTC (((((.(....).))))) | -34.4 kcal/mol | 51.3 °C
52 | GATACCGAAAGGTAAATC ((((((....)))..))) | -13.5 kcal/mol | 28.7 °C
53 | GCGGTTACGAAAGTACGC (((..(((....)))))) | -26.7 kcal/mol | 48.4 °C
54 | GGCGTAGCGAAAGCTGCC (((..(((....)))))) | -21.9 kcal/mol | 55.3 °C
55 | GTTTTTCGAAAGAATAAC (((.(((....))).))) | -28.1 kcal/mol | 34.7 °C
56 | GTGAAACGAAAGTTGCAC (((.(((....))).))) | -31.2 kcal/mol | 51.6 °C
57 | GCCAGTGGAAACATTGGC ((((.((....)).)))) | -37 kcal/mol | 50.8 °C
58 | GTAGCCCGAAAGGGGTAC (((.(((....))).))) | -32 kcal/mol | 68.5 °C
59 | CGTGAGAAATCACG (((((....))))) | -25.8 kcal/mol | 50.8 °C
60 | GATCTTTCGCAAGATC ((((((....)))))) | -32.4 kcal/mol | 43.5 °C
61 | GCTGTCCGAAAGGATAGC (((.(((....))).))) | -39.6 kcal/mol | 59.3 °C
62 | GCGGCTGGAAACGGCTGC ((.((.(....).)).)) | -38.5 kcal/mol | 53 °C
63 | GTGCTCCGAAAGGACAC (((.(((....)))))) | -27.4 kcal/mol | 51.9 °C
64 | GATCTTCTGAAAGATC ((((((....)))))) | -25.4 kcal/mol | 42.1 °C
65 | GATACCACGAAAGTGATC (((..(((....)))))) | -9.05 kcal/mol | 21.2 °C
66 | GATCCACCATGGATC ((((((...)))))) | -37.4 kcal/mol | 49.7 °C
67 | GGGCACGGAAACGCGCCC ((((.((....)).)))) | -44 kcal/mol | 64.3 °C
68 | GCCGCGGGAAACCACGGC ((((.((....)).)))) | -38.4 kcal/mol | 63.6 °C
69 | GAAGACCGAAAGGTATTC (((.(((....))).))) | -32.5 kcal/mol | 50.8 °C
70 | GTGTCGAAAGACAC (((((....))))) | -25.7 kcal/mol | 68 °C
71 | GATCCAACGATGGATC ((((((....)))))) | -34 kcal/mol | 48.1 °C
72 | GCGATCCTTCGC ((((....)))) | -24.6 kcal/mol | 53.7 °C

Row | Sequence | folding enthalpy [1] | Tm [2]
73 | GAGGCCGAAAGGCATCTC ((((((....)))..))) | -17.1 kcal/mol | 68.4 °C
74 | GTTTACGAAAGTAAAAC ((((((....))).))) | -16.8 kcal/mol | 38.4 °C
75 | CGTTTCGGAAACGATACG (((.(((....))).))) | -33.6 kcal/mol | 45.6 °C
76 | GGGGGGGGAAACCCCCTC (.(((((....))))).) | -12.5 kcal/mol | 67.8 °C
77 | GTAGGCGAAAGCCCCTAC ((((((....)))..))) | -7.29 kcal/mol | 23.7 °C
78 | GCGGTCGTCCGC ((((....)))) | -31.1 kcal/mol | 56.9 °C
79 | GATCTGTGAACAGATC ((((((....)))))) | -43 kcal/mol | 52.9 °C
80 | GTTGAGGAAACTCAAC ((((((....)))))) | -32.2 kcal/mol | 53.4 °C
81 | GGTGTCGGAAACGGCACC ((((.((....)).)))) | -46.5 kcal/mol | 64.7 °C
82 | GATCGCCCATGCGATC ((((((....)))))) | -36.2 kcal/mol | 67.6 °C
83 | GAAAACGAAAGTTGCTTC ((((((....)))..))) | -19.8 kcal/mol | 33.1 °C
84 | GTGAGAGGAAACCCTCAC (((((.(....).))))) | -26.2 kcal/mol | 43.5 °C
85 | GGGTATGGAAACATGCCC (((.(((....))).))) | -50.4 kcal/mol | 54.3 °C
86 | GATCTACATGTAGATC ((((((....)))))) | -45.9 kcal/mol | 52.5 °C
87 | GTCATCGAAAGATTTGAC ((((((....)))..))) | -13.2 kcal/mol | 29.4 °C
88 | CGCTCCGGAAACGGTGCG (((.(((....))).))) | -31.3 kcal/mol | 60.2 °C
89 | GCTCCGGGAAACTGGAGC (((((.(....).))))) | -45.7 kcal/mol | 60.1 °C
90 | GTTATGGAAACATAAC ((((((....)))))) | -30.3 kcal/mol | 47.5 °C
91 | GAATACGGAAACGCATTC ((((.((....)).)))) | -29.8 kcal/mol | 36.8 °C
92 | GACGTAGCGAAAGCTGTC (((..(((....)))))) | -17.7 kcal/mol | 47.1 °C
93 | GCCACATCGAAAGATGGC (((..(((....)))))) | -15.2 kcal/mol | 45.5 °C
